Source: ChEMBL document CHEMBL4028848, “Discovery of N-{4-[5-(4-Fluorophenyl)-3-methyl-2-methylsulfanyl-3H-imidazol-4-yl]-pyridin-2-yl}-acetamide (CBS-3595), a Dual p38α MAPK/PDE-4 Inhibitor with Activity against TNFα-Related Diseases” (J Med Chem, 2017)
pIC50: −log10 of the molar value. Values joined by “and” are separate entries in the source; they are usually repeats but may differ in a detail not shown here. Identical values can stand only once. Active and inactive are the calls of the source. The rule behind the calls is not given here.

Experiments:
[1] = test system: Rattus norvegicus; assay: In vivo inhibition of P38 MAPKalpha in Lewis rat assessed as decrease in LPS-stimulated TNFalpha level in serum at 10 mg/kg, po pretreated for 1 hr followed by LPS addition measured after 1.5 hrs post dose relative to control; format: functional
In short: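 Lewis rats, n = 8/group: females dosed orally at 10 mg/kg at −1, −3 or −5 h relative to LPS challenge, plus one male group dosed at −1 h. Male and female vehicle controls were given at −1 h. Serum TNFα was measured after LPS and compared with vehicle.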

[2] = test system: Rattus norvegicus; assay: In vivo inhibition of P38 MAPKalpha in Lewis rat assessed as decrease in LPS-stimulated TNFalpha level in serum at 30 mg/kg pretreated for 1 hrs followed by LPS addition measured after 1.5 hrs post dose; format: functional, organism-based
[3] = test system: Rattus norvegicus; assay: In vivo inhibition of P38 MAPKalpha in Lewis rat assessed as decrease in LPS-stimulated TNFalpha level in serum at 30 mg/kg pretreated for 3 hrs followed by LPS addition measured after 1.5 hrs post dose; format: functional, organism-based
[4] = organism: Homo sapiens; assay: Inhibition of PDE4 in LPS-stimulated human whole blood assessed as decrease in leukotriene B4 level in plasma
[5] = test system: Rattus norvegicus; assay: In vivo inhibition of P38 MAPKalpha in Sprague-Dawley rat assessed as decrease in LPS-stimulated TNFalpha level in serum at 3 mg/kg, po pretreated for 1 hr followed by LPS addition measured after 2 hrs relative to control; format: functional
[6] = test system: Liver; assay: Drug level in human liver microsomes treated with CBS-3595 at 10 to 100 uM; format: ADME, microsome
In short: (§1)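 Test compound incubated at 10, 30 and 100 μM with liver microsomes from rat, Cynomolgus monkey or human, and metabolites monitored.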

[7] = test system: Liver; assay: Drug level in rat liver microsomes treated with CBS-3595 at 10 to 100 uM; format: ADME, microsome; in short: as §1
[8] = Drug level in cynomolgus monkey liver microsomes treated with CBS-3595 at 10 to 100 uM; format: ADME, Macaca fascicularis, microsome; in short: as §1
[9] = biological target: CYP2D6 (Homo sapiens, UniProt P10635); assay: Inhibition of CYP2D6 (unknown origin) at 10 uM by fluorimetric assay relative to control; format: ADME
Sequence of CYP2D6 (P10635 whole entry): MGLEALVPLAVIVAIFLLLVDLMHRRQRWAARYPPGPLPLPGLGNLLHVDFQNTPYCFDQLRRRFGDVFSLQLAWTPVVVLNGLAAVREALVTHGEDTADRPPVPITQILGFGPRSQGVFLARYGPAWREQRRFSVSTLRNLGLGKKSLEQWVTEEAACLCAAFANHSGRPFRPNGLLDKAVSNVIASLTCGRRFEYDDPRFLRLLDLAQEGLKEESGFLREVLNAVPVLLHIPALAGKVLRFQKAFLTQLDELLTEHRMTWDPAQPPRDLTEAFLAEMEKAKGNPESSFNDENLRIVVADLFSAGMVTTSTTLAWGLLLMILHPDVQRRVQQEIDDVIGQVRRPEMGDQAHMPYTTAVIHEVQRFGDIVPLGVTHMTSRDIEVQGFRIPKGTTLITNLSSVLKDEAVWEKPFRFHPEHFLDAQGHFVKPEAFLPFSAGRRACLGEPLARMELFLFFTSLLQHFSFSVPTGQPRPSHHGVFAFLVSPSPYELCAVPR
In short: (§2)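 CYP1A2, CYP2C9, CYP2C19, CYP3A4 and CYP2D6 were tested as a panel for cytochrome P450 interaction.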

[10] = AUC (0 to t) in Wistar rat at 30 mg/kg, po administered as single dose via gavage by LC-MS/MS analysis; format: ADME, organism-based; details: in vivo
In short: (§3)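 Male and female Wistar rats received a single oral gavage of 30 mg/kg. Parameters are given as the mean of the two sexes.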

[11] = biological target: Mitogen-activated protein kinase 10 (Homo sapiens) (UniProt P53779); assay: Inhibition of human recombinant full length N-terminal His6 tagged JNK3 expressed in Sf21 cells at 10 uM relative to control
Sequence of Mitogen-activated protein kinase 10 (Homo sapiens) (P53779 whole entry): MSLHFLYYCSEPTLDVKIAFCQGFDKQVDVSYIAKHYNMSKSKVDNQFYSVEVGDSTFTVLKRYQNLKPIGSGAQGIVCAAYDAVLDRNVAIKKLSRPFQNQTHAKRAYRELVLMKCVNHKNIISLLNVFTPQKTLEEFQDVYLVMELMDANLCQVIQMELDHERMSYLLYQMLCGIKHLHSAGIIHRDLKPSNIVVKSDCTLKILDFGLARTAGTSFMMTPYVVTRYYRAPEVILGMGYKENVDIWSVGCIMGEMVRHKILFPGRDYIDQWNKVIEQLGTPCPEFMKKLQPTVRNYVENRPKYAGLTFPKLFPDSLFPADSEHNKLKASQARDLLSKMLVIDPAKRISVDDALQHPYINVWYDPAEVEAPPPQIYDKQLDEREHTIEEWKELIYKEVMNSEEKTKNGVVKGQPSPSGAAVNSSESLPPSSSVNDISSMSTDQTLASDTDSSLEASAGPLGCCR

[12] = test system: Rattus norvegicus; assay: Toxicity in Wistar rat assessed as effect on microscopic appearance of liver at 100 to 2500 mg/kg, po administered for 48 hrs followed by administration of 300 mg/kg, bid for 7 days starting 8 hrs interval between first and second dose measured after 7 days; format: organism-based; details: in vivo, 168 h
[13] = Tmax in Wistar rat at 30 mg/kg, po administered as single dose via gavage by LC-MS/MS analysis; format: ADME, organism-based; details: in vivo
In short: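 Male and female Wistar rats each received a single 30 mg/kg oral gavage dose. Tmax is the mean of males and females.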

[14] = biological target: CYP2C9 (Homo sapiens, UniProt P11712); assay: Inhibition of CYP2C9 (unknown origin) at 10 uM by fluorimetric assay relative to control; format: ADME; in short: as §2
Sequence of CYP2C9 (P11712 whole entry): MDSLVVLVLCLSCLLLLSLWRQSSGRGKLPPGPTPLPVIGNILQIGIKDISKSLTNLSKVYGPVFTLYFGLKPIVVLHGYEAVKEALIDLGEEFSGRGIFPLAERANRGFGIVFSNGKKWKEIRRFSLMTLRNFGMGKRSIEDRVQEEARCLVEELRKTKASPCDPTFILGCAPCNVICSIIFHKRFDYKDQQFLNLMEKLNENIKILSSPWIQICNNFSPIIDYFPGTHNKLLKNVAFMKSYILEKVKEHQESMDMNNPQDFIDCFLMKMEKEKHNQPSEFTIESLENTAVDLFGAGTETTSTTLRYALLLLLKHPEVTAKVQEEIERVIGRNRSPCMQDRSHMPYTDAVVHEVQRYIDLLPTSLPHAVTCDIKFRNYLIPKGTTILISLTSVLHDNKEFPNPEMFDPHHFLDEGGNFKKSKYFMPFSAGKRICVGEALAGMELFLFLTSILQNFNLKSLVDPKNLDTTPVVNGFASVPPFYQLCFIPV

[15] = test system: Rattus norvegicus; assay: Toxicity in Wistar rat assessed as effect on composition of blood cells at 100 to 2500 mg/kg, po administered for 48 hrs followed by administration of 300 mg/kg, bid for 7 days starting 8 hrs interval between first and second dose measured after 7 days; format: organism-based; details: in vivo, 168 h
In short: (§4)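 Wistar rats, maximum-tolerated-dose estimate in two steps. Step one: single oral doses of 100 (n = 1), 500 (n = 1) and 2500 mg/kg (n = 3), with clinical signs watched for 48 h. Step two: 300 mg/kg (n = 5) twice daily for 7 days, second dose 8 h after the first. After 7 days, body weight gain, blood cell number and composition, liver enzymes, and macroscopic liver and spleen were recorded.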

[16] = biological target: Mitogen-activated protein kinase 11 (Homo sapiens) (UniProt Q15759); assay: Inhibition of p38beta (unknown origin) at 10 uM relative to control
Sequence of Mitogen-activated protein kinase 11 (Homo sapiens) (Q15759 whole entry): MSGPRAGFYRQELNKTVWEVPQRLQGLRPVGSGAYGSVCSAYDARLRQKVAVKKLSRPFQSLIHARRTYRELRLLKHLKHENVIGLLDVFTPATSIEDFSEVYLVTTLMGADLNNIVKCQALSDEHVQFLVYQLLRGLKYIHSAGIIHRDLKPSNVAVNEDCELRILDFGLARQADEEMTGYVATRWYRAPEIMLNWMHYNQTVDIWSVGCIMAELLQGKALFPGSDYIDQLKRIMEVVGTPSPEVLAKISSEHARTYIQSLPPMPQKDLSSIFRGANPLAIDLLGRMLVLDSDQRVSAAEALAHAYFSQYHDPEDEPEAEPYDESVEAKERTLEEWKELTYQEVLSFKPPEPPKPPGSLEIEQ

[17] = biological target: CYP1A2 (Homo sapiens, UniProt P05177); assay: Inhibition of CYP1A2 (unknown origin) at 10 uM by fluorimetric assay relative to control; format: ADME; in short: as §2
Sequence of CYP1A2 (P05177 whole entry): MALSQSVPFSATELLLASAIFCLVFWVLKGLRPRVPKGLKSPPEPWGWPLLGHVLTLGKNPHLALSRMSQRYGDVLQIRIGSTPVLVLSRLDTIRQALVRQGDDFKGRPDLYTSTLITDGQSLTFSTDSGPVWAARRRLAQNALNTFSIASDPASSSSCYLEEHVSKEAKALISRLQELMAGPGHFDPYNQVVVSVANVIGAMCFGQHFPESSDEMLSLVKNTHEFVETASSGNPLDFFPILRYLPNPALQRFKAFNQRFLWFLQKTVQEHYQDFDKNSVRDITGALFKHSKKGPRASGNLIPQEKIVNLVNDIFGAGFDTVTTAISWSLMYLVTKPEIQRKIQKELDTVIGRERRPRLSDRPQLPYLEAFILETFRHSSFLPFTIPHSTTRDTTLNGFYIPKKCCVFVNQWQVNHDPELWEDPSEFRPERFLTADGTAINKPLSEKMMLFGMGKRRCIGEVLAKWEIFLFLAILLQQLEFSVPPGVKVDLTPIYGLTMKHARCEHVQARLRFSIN

[18] = test system: Mus musculus; assay: Protection against LPS/galactosamine-induced endotoxemia in Balb/c mouse assessed as inhibition of plasma TNFalpha level at 10 mg/kg, po pretreated for 1 hr followed by LPS/galactosamine addition measured after 90 mins relative to control; format: functional
[19] = biological target: Mitogen-activated protein kinase 8 (Homo sapiens) (UniProt P45983); assay: Inhibition of human recombinant full length N-terminal His6 tagged JNK1 expressed in Sf21 cells at 10 uM relative to control
Sequence of Mitogen-activated protein kinase 8 (Homo sapiens) (P45983 whole entry): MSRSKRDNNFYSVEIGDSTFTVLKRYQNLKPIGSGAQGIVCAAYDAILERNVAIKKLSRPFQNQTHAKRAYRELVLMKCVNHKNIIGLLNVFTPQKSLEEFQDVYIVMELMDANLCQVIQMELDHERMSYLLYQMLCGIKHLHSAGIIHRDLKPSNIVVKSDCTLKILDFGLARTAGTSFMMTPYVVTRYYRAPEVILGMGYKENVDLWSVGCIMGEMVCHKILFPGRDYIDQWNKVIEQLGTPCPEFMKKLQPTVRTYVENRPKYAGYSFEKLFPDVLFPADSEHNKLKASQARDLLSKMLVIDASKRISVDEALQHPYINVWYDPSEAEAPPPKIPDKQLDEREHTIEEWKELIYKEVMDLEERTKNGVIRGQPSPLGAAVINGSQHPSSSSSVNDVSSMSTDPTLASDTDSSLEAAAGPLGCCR

[20] = biological target: CYP3A4 (Homo sapiens, UniProt P08684); assay: Inhibition of CYP3A4 (unknown origin) at 10 uM by fluorimetric assay relative to control; format: ADME; in short: as §2
Sequence of CYP3A4 (P08684 whole entry): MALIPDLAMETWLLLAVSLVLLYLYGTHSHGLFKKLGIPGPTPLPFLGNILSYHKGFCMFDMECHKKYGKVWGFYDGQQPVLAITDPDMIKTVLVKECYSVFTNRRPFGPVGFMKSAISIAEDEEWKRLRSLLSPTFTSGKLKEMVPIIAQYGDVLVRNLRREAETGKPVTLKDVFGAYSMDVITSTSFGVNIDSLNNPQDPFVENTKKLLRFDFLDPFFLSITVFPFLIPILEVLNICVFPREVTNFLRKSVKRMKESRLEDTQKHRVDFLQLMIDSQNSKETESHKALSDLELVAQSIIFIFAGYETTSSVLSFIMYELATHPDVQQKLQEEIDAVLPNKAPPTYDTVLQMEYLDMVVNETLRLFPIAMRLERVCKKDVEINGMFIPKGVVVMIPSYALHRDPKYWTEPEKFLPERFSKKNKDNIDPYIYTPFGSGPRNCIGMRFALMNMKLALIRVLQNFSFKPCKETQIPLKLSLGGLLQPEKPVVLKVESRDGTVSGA

[21] = test system: Mus musculus; assay: Antiarthritic activity in DBA/1 mouse assessed as decrease in collagen-induced arthritic score at 50 mg/kg, bid administered on day 22 post second injection of type 2 collagen; format: functional, organism-based
In short: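 Collagen-induced arthritis in male DBA/1 mice. Dosing at 50 mg/kg b.i.d. began on day 22, one day after the second (boost) injection of type II collagen.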

[22] = Half life in Wistar rat at 30 mg/kg, po administered as single dose via gavage by LC-MS/MS analysis; format: ADME, organism-based; details: in vivo
In short: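 Single oral gavage dose of 30 mg/kg given to male and female Wistar rats. PK parameters are reported as the mean of males and females.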

[23] = test system: Mus musculus; assay: Toxicity in DBA/1 mouse model of collagen-induced arthritis at 50 mg/kg, bid administered on day 22 post second injection of type 2 collagen; format: organism-based; details: in vivo
In short: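 Male DBA/1 mice with collagen-induced arthritis were dosed at 50 mg/kg b.i.d. starting on day 22, 1 day after the type II collagen boost. Animals were monitored for signs of toxicity, including body weight loss relative to controls.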

[24] = test system: Rattus norvegicus; assay: Toxicity in Wistar rat assessed as change in body weight at 100 to 2500 mg/kg, po administered for 48 hrs followed by administration of 300 mg/kg, bid for 7 days starting 8 hrs interval between first and second dose measured after 7 days; format: organism-based; details: in vivo, 168 h; in short: as §4
[25] = biological target: CYP2C19 (Homo sapiens, UniProt P33261); assay: Inhibition of CYP2C19 (unknown origin) at 10 uM by fluorimetric assay relative to control; format: ADME; in short: as §2
Sequence of CYP2C19 (P33261 whole entry): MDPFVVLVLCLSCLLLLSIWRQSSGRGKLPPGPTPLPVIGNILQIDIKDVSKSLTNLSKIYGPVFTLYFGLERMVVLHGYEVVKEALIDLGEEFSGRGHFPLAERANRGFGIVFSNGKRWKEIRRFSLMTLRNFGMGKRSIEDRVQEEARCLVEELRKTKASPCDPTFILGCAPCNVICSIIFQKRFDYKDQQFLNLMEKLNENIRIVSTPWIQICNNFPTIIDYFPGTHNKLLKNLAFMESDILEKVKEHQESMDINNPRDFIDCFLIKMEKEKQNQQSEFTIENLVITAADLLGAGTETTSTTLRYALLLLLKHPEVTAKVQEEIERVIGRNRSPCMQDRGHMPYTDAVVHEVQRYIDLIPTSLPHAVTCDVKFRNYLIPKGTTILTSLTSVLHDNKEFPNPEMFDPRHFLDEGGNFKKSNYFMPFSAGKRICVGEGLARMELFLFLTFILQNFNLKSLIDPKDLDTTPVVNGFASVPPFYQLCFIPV

[26] = test system: Rattus norvegicus; assay: Toxicity in Wistar rat assessed as effect on number of blood cells at 100 to 2500 mg/kg, po administered for 48 hrs followed by administration of 300 mg/kg, bid for 7 days starting 8 hrs interval between first and second dose measured after 7 days; format: organism-based; details: in vivo, 168 h; in short: as §4
[27] = test system: Rattus norvegicus; assay: Toxicity in Wistar rat assessed as effect on liver enzyme at 100 to 2500 mg/kg, po administered for 48 hrs followed by administration of 300 mg/kg, bid for 7 days starting 8 hrs interval between first and second dose measured after 7 days; format: organism-based; details: in vivo, 168 h; in short: as §4
[28] = biological target: Mitogen-activated protein kinase 9 (Homo sapiens) (UniProt P45984); assay: Inhibition of human recombinant full length N-terminal His6 tagged JNK2 expressed in Sf21 cells at 10 uM relative to control
Sequence of Mitogen-activated protein kinase 9 (Homo sapiens) (P45984 whole entry, looked up): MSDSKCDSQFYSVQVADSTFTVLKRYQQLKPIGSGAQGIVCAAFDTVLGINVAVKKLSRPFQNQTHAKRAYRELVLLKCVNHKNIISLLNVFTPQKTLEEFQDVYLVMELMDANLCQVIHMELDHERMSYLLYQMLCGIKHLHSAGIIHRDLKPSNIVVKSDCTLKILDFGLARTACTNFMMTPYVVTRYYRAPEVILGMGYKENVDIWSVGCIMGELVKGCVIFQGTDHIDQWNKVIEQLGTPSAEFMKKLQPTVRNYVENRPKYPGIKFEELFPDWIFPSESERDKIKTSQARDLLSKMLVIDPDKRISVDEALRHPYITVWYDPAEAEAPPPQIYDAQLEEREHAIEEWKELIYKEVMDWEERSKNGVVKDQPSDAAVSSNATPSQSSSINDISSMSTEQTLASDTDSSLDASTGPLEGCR

[29] = Cmax in Wistar rat at 30 mg/kg, po administered as single dose via gavage by LC-MS/MS analysis; format: ADME, organism-based; design: dose 30 mg/kg, route oral; details: in vivo; in short: as §3
[30] = test system: Rattus norvegicus; assay: Toxicity in Wistar rat assessed as effect on microscopic appearance of spleen at 100 to 2500 mg/kg, po administered for 48 hrs followed by administration of 300 mg/kg, bid for 7 days starting 8 hrs interval between first and second dose measured after 7 days; format: organism-based; details: in vivo, 168 h
[31] = biological target: Mitogen-activated protein kinase 14 (Homo sapiens, UniProt Q16539); assay: Inhibition of p38alpha MAPK (unknown origin)
Sequence of Mitogen-activated protein kinase 14 (Q16539 whole entry): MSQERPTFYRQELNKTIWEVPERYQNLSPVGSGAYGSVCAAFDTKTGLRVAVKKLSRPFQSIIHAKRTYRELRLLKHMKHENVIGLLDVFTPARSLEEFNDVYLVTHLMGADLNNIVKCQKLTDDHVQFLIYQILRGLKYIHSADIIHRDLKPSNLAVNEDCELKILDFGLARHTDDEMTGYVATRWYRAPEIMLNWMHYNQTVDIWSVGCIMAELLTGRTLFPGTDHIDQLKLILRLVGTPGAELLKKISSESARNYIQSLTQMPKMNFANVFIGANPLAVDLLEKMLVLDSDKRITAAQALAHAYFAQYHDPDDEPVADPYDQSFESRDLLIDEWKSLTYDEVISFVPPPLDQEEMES

[32] = organism: Homo sapiens; assay: Inhibition of PDE4 in human U937 cells assessed as [3H]cAMP hydrolysis at 10 uM relative to control; format: cell-based

Structure (SMILES): CCc1nc(-c2cccc(C)c2)c(-c2ccnc(NC(=O)c3ccccc3)c2)s1 [TAK-715]
- inhibition in vivo at 10 mg/kg [1]: 6%

Structure (SMILES): C[S+]([O-])c1ccc(-c2nc(-c3ccc(F)cc3)c(-c3ccncc3)[nH]2)cc1 (stereo not drawn) [SB-203580]
- inhibition [2]: Active
- inhibition [3]: Active
- inhibition [4]: inactive
- inhibition in vivo at 3 mg/kg [5]: 37%

Structure (SMILES): Cn1c(S(C)(=O)=O)nc(-c2ccc(F)cc2)c1-c1ccnc(N)c1
- Drug metabolism [6]: Metabolite_Detected
- Drug metabolism [7]: Metabolite_Detected
- Drug metabolism [8]: Metabolite_Detected

Structure (SMILES): CSc1nc(-c2ccc(F)cc2)c(-c2ccnc(Nc3ccccc3)c2)[nH]1
- inhibition at 10 µM [9]: 74.5%
- AUC(0-t) [10]: 3710 ng·h/mL and 9.86 µM·h
- inhibition [11]: > 70%
- Activity [12]: Non-Toxic
- Tmax [13]: 2 h
- inhibition at 10 µM [14]: 60%
- Activity [15]: Non-Toxic
- inhibition [16]: > 70%
- inhibition at 10 µM [17]: 72%
- inhibition in vivo at 10 mg/kg [18]: 60%
- inhibition [19]: > 70%
- inhibition at 10 µM [20]: 16.5%
- Activity [21]: Active
- half-life [22]: 2.8 h
- Activity [23]: Non-Toxic
- Activity [24]: Non-Toxic
- inhibition at 10 µM [25]: 90%
- Activity [26]: Non-Toxic
- Activity [27]: Non-Toxic
- inhibition [28]: > 70%
- Cmax [29]: 608 ng/mL and 1.61 µM
- Activity [30]: Non-Toxic

Structure (SMILES): CC(=O)Nc1cc(-c2c(-c3ccc(F)cc3)nc([S@@+](C)[O-])n2C)ccn1
- pIC50 [31]: 6.89

Structure (SMILES): CS(=O)(=O)c1nc(-c2ccc(F)cc2)c(-c2ccnc(NC3CCOCC3)c2)[nH]1
- inhibition [32]: 36%
- inhibition in vivo at 10 mg/kg [1]: 21%
